# sPLA2-III inh: Inhibits HGIII-sPLA2 liposome hydrolysis, primary screen; inhibition, % at 12.2 µM; QFRET BODIPY PC-A2 liposome hydrolysis, fluorescence; 0.56% of 370,000 active;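 active means inhibition above mean plus 3 SD of compounds lying within the high and low control bounds, cut at about 19% in these data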
# Target sequence (Q9NZ20 whole entry, looked up): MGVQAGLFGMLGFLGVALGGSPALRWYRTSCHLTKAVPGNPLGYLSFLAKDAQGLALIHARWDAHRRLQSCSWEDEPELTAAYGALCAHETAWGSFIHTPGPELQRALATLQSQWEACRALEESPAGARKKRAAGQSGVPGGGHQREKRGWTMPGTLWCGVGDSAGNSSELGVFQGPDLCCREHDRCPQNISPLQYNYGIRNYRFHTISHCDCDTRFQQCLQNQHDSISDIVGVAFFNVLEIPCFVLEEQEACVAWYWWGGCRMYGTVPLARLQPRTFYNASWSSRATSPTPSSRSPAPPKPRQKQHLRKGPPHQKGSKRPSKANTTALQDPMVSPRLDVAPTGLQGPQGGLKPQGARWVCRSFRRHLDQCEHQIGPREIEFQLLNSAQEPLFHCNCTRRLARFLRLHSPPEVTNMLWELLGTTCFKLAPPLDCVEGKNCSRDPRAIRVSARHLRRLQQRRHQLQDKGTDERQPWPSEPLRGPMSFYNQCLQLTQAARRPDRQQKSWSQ
# Arrestin-AP2 inh: inhibitors of human beta-arrestin and AP2 interaction; FITC-arrestin peptide / GST-AP2 beads, flow cytometry; AP2 beta2 appendage carries R879A mutation; inhibition, % at 10 µM; 0.31% of 340,000 active;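 active means inhibition above a set limit, near 3 SD of compounds lacking own fluorescence, cut at about 54% in these data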
#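 Measured by: flow cytometry, FL1 (488/535 nm); Material: AP2 appendage R879A on GSH beads; Evaluation: percent response; Timing: pre-incubation 12 min, peptide binding 1 h, room temperature; Also added: 50 nM FITC-arrestin peptide; Medium: PBS with 0.05% Tween 20 and 0.1% BSA.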
# Lipid droplet: hepatic lipid droplet formation modulation; inhibition, % at 6.5 µM; AID 1656; AML12 mouse hepatocytes, oleate lipid droplets, BODIPY imaging; 0.4% of 240,000 active;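 active means lipid droplet intensity inhibited by at least 50%, with more than 500 cells counted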
#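 System: AML12 hepatocytes (mouse). Probe or stimulus: oleic acid at 100 µM to induce lipid droplet formation. Times: overnight treatment with compound plus oleate. Detection: Image-based BODIPY and DAPI two-channel analysis. Evaluation: percent inhibition of filter-corrected integrated lipid droplet intensity per well.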
# PfM18AAP inh: blocks P. falciparum M18 aspartyl aminopeptidase; inhibition, % at 7.35 µM; recombinant PfM18AAP, H-Glu-NHMec fluorogenic cleavage; AID 1822; 1.2% of 290,000 active;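 active means inhibition above the campaign mean inhibition over all tested compounds plus 3 SD, cut at about 28% in these data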
# NRP1-CendR mod: alters CendR peptide binding to human NRP-1; O14786; 0.85% of 360,000 active; FAM-RPARPAR peptide binding to NRP-1, fluorescence polarization; inhibition, % at 25 µM;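 active means inhibition or corrected inhibition above about 18%, plus a signal ratio from 0.5 to 1.5, limit read from the data, passing the limit was not always enough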
# m5-HT2A agonist: activates the mouse 5-HT2A serotonin receptor; 0.66% of 360,000 active; P35363; activation, % at 7.6 µM; CHO-K1 mHTR2A beta-arrestin complementation, luminescence; percent of 30 µM serotonin response;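 active means activation above a run cutoff, the mean activation of all tested compounds plus 3 SD, cut at about 14% in these data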
# Numbers stand for hits; n = inactive; x = no result shown. A selection: hits, their analogues and other compounds. The true share with any hit is near 3.3%.
SMILES,sPLA2-III inh,Arrestin-AP2 inh,Lipid droplet,PfM18AAP inh,NRP1-CendR mod,m5-HT2A agonist
O=C(CNc1cccc2ccccc12)N/N=C/c1ccc(OC(=O)/C=C/c2ccco2)cc1,n,n,n,28,n,n
COc1cccc(C(=O)Nc2ccc(C3CC3(Cl)Cl)cc2)c1 (stereo not drawn),n,n,n,n,21,n
COc1cccc(/C=N/n2c(COc3ccccc3)n[nH]c2=S)c1O,n,n,n,n,n,n
CCC(C)Nc1nc(C)nc2c1nnn2Cc1ccccc1 (stereo not drawn),n,x,x,x,x,x
Cc1ccnc(NC(=O)c2cccc(S(=O)(=O)N3CCN(c4ccccc4)CC3)c2)c1,n,n,x,x,n,n
C[C@H]1CN=C(N(C)C)N1CC1CCC(C(C)(C)C)CC1 (stereo partly drawn),n,n,x,x,n,n
CCCC(=O)OCCNc1cc(Sc2nccn2C)c2nonc2c1[N+](=O)[O-],19.3,n,n,n,n,n
Cc1occc1C(=O)NNC(=O)Nc1ccc(F)cc1F,n,n,n,30,n,n
CSc1nc(O)c(Nc2cccc(Cl)c2)c(=O)[nH]1,n,n,n,31,n,n
CN(C)S(=O)(=O)c1cccc(NC(=S)NC(=O)c2ccco2)c1,n,n,x,x,n,n
S=C(Nc1cc(Cl)cc(Cl)c1)NC(c1ccccc1)c1ccccc1,n,x,x,x,x,x
COc1ccc2nc3ccccc3nc2c1N,n,n,n,n,29,n
COc1cc2c(cc1NC(=O)CSc1nnc(-c3ccccc3C)n1Cc1ccco1)oc1ccccc12,n,x,x,x,x,x
Cc1ccc(/C=N\NC(=O)Cc2cccn2C)o1,n,n,n,n,n,n
CCN1/C(=C/C=C/c2oc3ccc(-c4ccccc4)cc3[n+]2CC)Oc2ccc(-c3ccccc3)cc21,n,n,120,n,n,n
Cc1ccccc1N=C(N)Nc1ccccc1C,n,n,x,x,37,n
O=C(N/N=C/c1ccccc1)c1n[nH]c2c1CCCC2,n,n,n,n,n,n
CCN(CC)C(=O)CC[C@H]1CC[C@]2(CCCN(C(=O)c3cccnc3)C2)O1,n,x,x,x,x,x
COc1ccc(C2CC(=O)N3CN(c4ccc(C)c(Cl)c4)CSC3=C2C#N)cc1 (stereo not drawn),n,n,x,n,n,n
N#CCCN(C(=O)COC(=O)CSc1ccc(Cl)cc1)c1ccccc1,n,n,x,x,n,n
CSCCC(NC(=O)c1ccc(Cl)cc1Cl)C(=O)NCC(c1cccs1)N(C)C (stereo not drawn),n,n,x,x,26,n
CCCCCCN(C(=O)CCCCCN1C(=O)NC(c2ccccc2)C(C(=O)OCc2ccccc2)=C1C)C(C(=O)NCCCC)c1ccc(OCC(=O)OC)c(C(=O)OC)c1 (stereo not drawn),n,x,52,x,x,x
COc1ccc2nc3cccc(OC)c3nc2c1,n,n,n,n,31,n
COc1ccccc1C(=O)NC1CCCCN(Cc2cccc(C(F)(F)F)c2)C1=O (stereo not drawn),n,x,x,x,x,x
CC(C)(C)c1ccc(CC(=O)N2CCC2(C)C(=O)NCc2ccc(Cl)cc2)cc1 (stereo not drawn),n,x,x,x,n,n
SMILES,sPLA2-III inh,Arrestin-AP2 inh,Lipid droplet,PfM18AAP inh,NRP1-CendR mod,m5-HT2A agonist
Cn1c(Cc2ccccc2)n[nH]c1=S,n,n,n,30,n,n
COc1ccc(NC(=O)CSc2nnc3n2CCCCC3)cc1S(=O)(=O)N(C)C,n,x,x,x,n,n
O=C(O)CC/C(=N\Nc1ccc([N+](=O)[O-])cc1S(=O)(=O)N1CCOCC1)c1cccs1,n,n,n,30,n,n
Cc1ccc(NNC(=O)Nc2ccc(Cl)cc2)nn1,n,n,n,32,n,n
CCOC(=O)CN1C(=O)N2C[C@H]3CON(C)[C@H]3C[C@H]2c2ccccc21,n,x,x,x,n,n
COc1ccccc1N(CC(=O)N1CCc2ccccc2C1)S(C)(=O)=O,n,n,n,n,24.8,n
COC(=O)[C@]12C[C@H](CC(=O)NCCC(C)C)C(=O)N(Cc3cccc4ccccc34)C1=C[C@H](C(C)C)O[C@@H]2C1CC1,n,x,x,x,x,x
Cc1ccc(Cl)cc1N1CCN(C(=O)CCCn2c(=O)c3cccn3c3cccnc32)CC1,n,n,n,n,n,n
CCc1nc2c(OCc3ccc(Cl)cc3)cccn2c1N(C)C(=O)c1ccc2c(c1)OCO2,n,x,x,x,n,n
Cc1ccccc1-c1ccc2c(c1)O[C@@H](CN(C)C(=O)Nc1ccc(C(F)(F)F)cc1)[C@H](C)CN([C@@H](C)CO)S2(=O)=O,n,x,x,x,n,n
CCCOC(=O)Nc1cc(OC)c(Cl)cc1OC,n,n,n,n,17,n
COc1ccc(N2CS(=O)CC2=O)cc1 (stereo not drawn),n,n,n,n,26.6,n
COc1ccccc1NS(=O)(=O)c1ccc2ccccc2c1,n,n,n,n,n,n
COc1cccc(N2[C@@H](CC(C)=O)c3ccccc3S2(=O)=O)c1,n,n,x,x,22,n
COC(=O)c1ccccc1NC(=O)CSc1n[nH]c(C)n1,n,n,n,30,n,n
O=C1c2ccccc2C(=O)c2c(/C=C/N3CCCCC3)ccnc21,n,n,x,x,80,n
COc1ccccc1-c1nnc(C2CCN(S(=O)(=O)c3ccccc3[N+](=O)[O-])CC2)o1,n,n,n,n,n,n
O=C(Nc1ccc(Cl)cc1)N1CCN(c2ccccc2)CC1,n,n,n,n,n,n
COc1ccccc1NS(=O)(=O)c1cccc(-n2c(O)c(C=Nc3ccccc3C(=O)O)c3ccccc3c2=O)c1,n,n,52,n,n,n
Nc1cc(S(=O)(=O)N2CCOCC2)ccc1Oc1ccc(F)cc1,n,n,n,n,28,n
N#CC1=C(N)NC(SCc2ccc(Cl)cc2)=C(C#N)C12CCCCC2,n,n,n,n,29,n
COc1ccc(N2C[C@@]3(O)CC[C@@H](O)[C@@H](OC)[C@@H]3[C@@]2(C)[C@H](O)CC=C(C)C)cc1,n,x,x,x,x,x
Cc1cc(NC(=O)CSc2nnnn2-c2ccccc2C)no1,n,n,n,n,n,n
COc1ccc(-c2nnc3n2CCCCC3)cc1OC,n,n,n,n,n,n
CN(C)c1nc(=NCc2ccco2)ss1,x,n,n,46.5,n,n
SMILES,sPLA2-III inh,Arrestin-AP2 inh,Lipid droplet,PfM18AAP inh,NRP1-CendR mod,m5-HT2A agonist
COC(=O)c1sc(S(=O)(=O)N2CCCCC2C)c(C(=O)OC)c1C (stereo not drawn),n,n,x,x,n,n
CCCCOCCCNC(=O)C[C@@H]1C[C@@]2(C(=O)OC)CCCCC=C2N(Cc2ccccc2)C1=O,n,x,x,x,n,n
Cc1ccc(C(=O)CCC(=O)Nc2cccc(C(F)(F)F)c2)cc1,n,n,x,n,26,n
COc1ccc(N2C(=O)CC(Nc3ccc(N4CCOCC4)cc3)C2=O)c(OC)c1 (stereo not drawn),n,n,n,28,n,n
Cc1ccccc1NC(=O)OC1CC2CC1[C@H]1CCCCN1[C@H]2Cc1ccccc1 (stereo partly drawn),n,x,x,x,x,x
Cc1ccc(C2=NN=C(NC(=O)CSc3nncn3C)SC2)cc1,n,n,n,54,n,n

# Bioassay records as filed in PubChem.
